Holding throughout (type): functional, cell-based
In experiment [1] the test system is CEM-SS. As to the kind of experiment: Cytotoxicity was measured against CEM-SS/HIV-1 (NIH-DZ). To be noted: Homo sapiens. The essentials: (§1)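 Cytotoxicity was measured in cells-plus-drug control wells run alongside the antiviral assay. Serial half-log dilutions of acetate salts were tested in triplicate. After 6 days at 37 °C, viability was read spectrophotometrically by XTT reduction to soluble formazan. IC50 is the concentration giving a 50% decrease in viable cell number.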

Experiment [2] has as its system CEM-SS. As to the kind of experiment: Anti-HIV activity was measured against HIV-1 Lymphotropic MCK clinical isolates in CEM-SS cells. To be noted: Homo sapiens. The essentials:
(§2)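 Cell lines in RPMI 1640 without phenol red, with 5% fetal bovine serum, 2 mM L-glutamine and 50 µg/mL gentamicin, at 37 °C and 5% CO2. Seeded at 5 × 10^5 cells/well and infected with pretitered virus at MOI 0.01-0.05, chosen for complete cell killing by day 6. Half-log aqueous dilutions of acetate salts tested in triplicate. XTT formazan read after 6 days; EC50 is 50% inhibition of virus-induced killing.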

Experiment [3] concerns CEM-SS. The experiment in a line: Anti-HIV activity was measured against HIV-1 Promonocytropic MN clinical isolates in CEM-SS cells. To be noted: Homo sapiens. The essentials:
as §2

The test system of experiment [4] is MT2. As to the kind of experiment: Cytotoxicity was measured against MT-2/HIV-2(NIH-DZ). To be noted: Homo sapiens. The essentials: as §1
The test system of experiment [5] is CEM-SS. The experiment in a line: Anti-HIV activity was measured against HIV-2 MS laboratory strains in CEM-SS cells. To be noted: Homo sapiens. The method, boiled down: as §2
In experiment [6] the test system is CCRF-CEM. As to the kind of experiment: Cytotoxicity was measured against 174*CEM/HIV-1(IIIB). The settings on record: Homo sapiens. The essentials:
as §1

Experiment [7] relates to CEM-SS. The experiment in a line: Anti-HIV activity was measured against HIV-1 Lymphotropic 205 clinical isolates in CEM-SS cells. To be noted: Homo sapiens. The essentials:
as §2

Experiment [8] deals with CEM-SS. As to the kind of experiment: Anticytopathic activity was measured against HIV-2(CBL-20 strain) in CEM-SS human lymphoblastoid target cells. The essentials: as §2
A general note: Cytopathic effects are the visible damage that an infection or toxin causes in cultured cells.

Experiment [9] relates to AA5. As to the kind of experiment: Cytotoxicity was measured against AA5/HIV-1(IIIB). To be noted: Homo sapiens. The method, boiled down:
as §1

Experiment [10] relates to CEM-SS. The experiment in a line: Anti -HIV activity was measured against CEM-SS/HIV-1 (NIH-DZ). The settings on record: Homo sapiens. The method, boiled down: as §2
Experiment [11] concerns MT2. The experiment in a line: Anti -HIV activity was measured against MT-2/HIV-1(RF). To be noted: Homo sapiens. The method, boiled down:
(§3)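 MT-2 cells (RPMI 1640 without phenol red, 5% FBS, 2 mM L-glutamine, 50 µg/mL gentamicin; 37 °C, 5% CO2) seeded at 5 × 10^5 cells/well and infected at an MOI pretitered for complete cell killing by day 6 (MOI 0.01-0.05). Serial half-log aqueous dilutions of acetate salt added in triplicate. After 6 days at 37 °C, viability read by XTT formazan. EC50 = 50% inhibition of virus-induced killing.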

Experiment [12] deals with AA5. As to the kind of experiment: Anti -HIV activity was measured against AA5/HIV-1(IIIB). The settings on record: Homo sapiens. The essentials: as §2
For experiment [13], the system named is CEM-SS. The experiment in a line: Anti-HIV activity was measured against HIV-1 Lymphotropic PM16 clinical isolates in CEM-SS cells. The settings on record: Homo sapiens. The essentials:
as §2

In experiment [14] the test system is MT2. As to the kind of experiment: Anti-HIV activity was measured against drug resistant HIV-1 A17 in MT-2 cells. To be noted: Homo sapiens. The essentials:
as §3

The subject of experiment [15] is CCRF-CEM. As to the kind of experiment: Anti -HIV activity was measured against 174*CEM/HIV-1(IIIB). The settings on record: Homo sapiens. The method, boiled down:
as §2

Experiment [16] relates to MT2. As to the kind of experiment: Anti-HIV activity was measured against drug resistant HIV-1 G9106 in MT-2 cells. To be noted: Homo sapiens. The essentials:
as §3

Experiment [17] relates to CEM-SS. As to the kind of experiment: Anti-HIV activity was measured against HIV-2 ROD strain laboratory strains in CEM-SS cells. To be noted: Homo sapiens. The method, boiled down: as §2
The subject of experiment [18] is CEM-SS. As to the kind of experiment: Anti-HIV activity was measured against HIV-1,IIIB laboratory strains in CEM-SS cells. To be noted: Homo sapiens. The method, boiled down:
as §2

Experiment [19] relates to MT2. As to the kind of experiment: Anti -HIV activity was measured against MT-2/HIV-2(NIH-DZ). The settings on record: Homo sapiens. The essentials:
as §3

In experiment [20] the test system is C8166. The experiment in a line: Anti -HIV activity was measured against C8166/HIV-1(RF). To be noted: Homo sapiens. The essentials: as §2
For experiment [21], the system named is LDV-7 cell line. The experiment in a line: Cytotoxicity was measured against LDV-7/HIV-1(RF). The settings on record: Homo sapiens. The essentials: as §1
Experiment [22] has as its system CEM-SS. The experiment in a line: Anti -HIV activity was measured against CEM-SS/HIV-1 (RF). To be noted: Homo sapiens. The essentials: as §2
Experiment [23] deals with CEM-SS. The experiment in a line: Cytotoxicity was measured against CEM-SS/HIV-1 (RF). The settings on record: Homo sapiens. The essentials:
as §1

Experiment [24] relates to PMC. As to the kind of experiment: Cytotoxicity was measured against PMCs/HIV-1(Ba-L). To be noted: Homo sapiens.
Experiment [25] deals with PBL. The experiment in a line: Cytotoxicity was measured against PBLs/HIV-1 (WEJO). The settings on record: Homo sapiens.
For experiment [26], the system named is CEM-SS. The experiment in a line: Anti-HIV activity was measured against HIV-1 Lymphotropic G clinical isolates in CEM-SS cells. The settings on record: Homo sapiens. The method, boiled down: as §2
The subject of experiment [27] is CEM-SS. The experiment in a line: Anti-HIV activity was measured against HIV-2 NIH-DZ strain laboratory strains in CEM-SS cells. To be noted: Homo sapiens. The essentials:
as §2

Experiment [28] deals with MT2. The experiment in a line: Cytotoxicity was measured against MT-2/HIV-1(RF). The settings on record: Homo sapiens. The essentials:
as §1

Experiment [29] relates to PBL. As to the kind of experiment: Anti -HIV activity was measured against PBLs/HIV-1 (WEJO). The settings on record: Homo sapiens. The method, boiled down:
(§4)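 Lymphocytes and macrophages were isolated fresh from donor whole blood by Ficoll-Hypaque centrifugation. They were infected at an MOI giving maximal virus production by day 6 and treated with half-log dilutions of acetate salts in triplicate. After 6 days at 37 °C, RT activity or p24 core protein was quantified in cell-free supernatants. EC50 is 50% inhibition of virus production.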

Experiment [30] has as its system CEM-SS. The experiment in a line: Anti-HIV activity was measured against HIV-1 Promonocytropic TPI clinical isolates in CEM-SS cells. The settings on record: Homo sapiens. The essentials: as §2
Experiment [31] relates to CEM-SS. As to the kind of experiment: Anti-HIV activity was measured against HIV-1 Promonocytropic 214 clinical isolates in CEM-SS cells. To be noted: Homo sapiens. The essentials:
as §2

Experiment [32] concerns PMC. As to the kind of experiment: Anti -HIV activity was measured against PMCs/HIV-1(Ba-L). To be noted: Homo sapiens. The essentials: as §4
In experiment [33] the test system is C-344 cell line. The experiment in a line: Anti -HIV activity was measured against C-344/HIV-1(RF). To be noted: Homo sapiens. The essentials: as §2
Experiment [34] concerns CEM-SS. The experiment in a line: Anti-HIV activity was measured against HIV-1,LAV laboratory strains in CEM-SS cells. To be noted: Homo sapiens. The essentials: as §2
Experiment [35] relates to C-344 cell line. The experiment in a line: Cytotoxicity was measured against C-344/HIV-1(RF). The settings on record: Homo sapiens. The method, boiled down:
as §1

For experiment [36], the system named is C8166. As to the kind of experiment: Cytotoxicity was measured against C8166/HIV-1(RF). To be noted: Homo sapiens. The method, boiled down: as §1
Experiment [37] concerns CEM-SS. As to the kind of experiment: Anti-HIV activity was measured against HIV-1 Promonocytropic SKI clinical isolates in CEM-SS cells. The settings on record: Homo sapiens. The method, boiled down: as §2
Experiment [38] concerns CEM-SS. The experiment in a line: Anti-HIV activity was measured against HIV-2 CBL-20 laboratory strains in CEM-SS cells. To be noted: Homo sapiens. The method, boiled down: as §2
Experiment [39] relates to CEM-SS. The experiment in a line: Anti-HIV activity was measured against HIV-1,RF laboratory strains in CEM-SS cells. To be noted: Homo sapiens. The essentials:
as §2

Experiment [40] deals with LDV-7 cell line. As to the kind of experiment: Anti -HIV activity was measured against LDV-7/HIV-1(RF). To be noted: Homo sapiens. The method, boiled down:
as §2

Experiment [41] relates to CEM-SS. The experiment in a line: Anticytopathic activity was measured against HIV-1(RF strain) in CEM-SS human lymphoblastoid target cells. The essentials: as §2

Here are results for three molecules from ChEMBL document CHEMBL1127538, “Anti-HIV michellamines from Ancistrocladus korupensis” (J Med Chem, 1994).

Molecules are shown by their SMILES.

On to `COc1cc(C)cc2c(-c3c(O)cc(O)c4c3C[C@@H](C)N[C@@H]4C)cc(-c3cc(-c4c(O)cc(O)c5c4C[C@@H](C)N[C@@H]5C)c4cc(C)cc(OC)c4c3O)c(O)c12` (stereo in doubt; form 3) [MICHELLAMINE A], for which the IC50 (in general, the concentration that gives 50% inhibition) is 42 µM in the experiment on CEM-SS [1]; 100 µM with MT2 [4]; over 125 µM in the experiment with CCRF-CEM [6]; over 125 µM in the experiment on AA5 [9]; 100 µM in the experiment on LDV-7 cell line [21]; 120 µM in the experiment with CEM-SS [23]. Besides, the IC50 in the experiment with PMC [24] is over 240 µM; in the experiment with PBL [25], over 240 µM; in the experiment with MT2 [28], 200 µM; in the experiment on C-344 cell line [35], 160 µM; in the experiment with C8166 [36] it was over 240 µM. Further, the concentration giving a half-maximal response (EC50) (in general, the midpoint of the concentration-response curve) in the experiment with CEM-SS [2] is 3 µM; with CEM-SS [3], 13 µM; in the experiment on CEM-SS [5], 7 µM; with CEM-SS [7], 11 µM; in the experiment with CEM-SS [8], 2 µM; in the experiment with CEM-SS [10], 1 µM. In addition, the concentration giving a half-maximal response (EC50) in the experiment with MT2 [11] turned out to be 40 µM; in the experiment with AA5 [12] it was 33 µM; with CEM-SS [13], 12 µM; with MT2 [14], 9 µM; in the experiment with CCRF-CEM [15], 23 µM; in the experiment with MT2 [16], 5 µM. Moreover, the half-maximal effective concentration (EC50) with CEM-SS [17] is 18 µM; with CEM-SS [18], 1 µM; in the experiment with MT2 [19] it was 6 µM; with C8166 [20], 88 µM; with CEM-SS [22] it was 13 µM; in the experiment with CEM-SS [26], 3 µM. Besides, the half-maximal effective concentration (EC50) in the experiment with CEM-SS [27] worked out at 5 µM; with PBL [29] it was 5 µM; in the experiment on CEM-SS [30], 6 µM; with CEM-SS [31] it was 10 µM; in the experiment with PMC [32], 10 µM; with C-344 cell line [33], 39 µM. Further, the half-maximal effective concentration (EC50) stood at 4 µM in the experiment on CEM-SS [34]; 12 µM in the experiment with CEM-SS [37]; 2 µM in the experiment with CEM-SS [38]; 12 µM with CEM-SS [39]; 13 µM in the experiment with LDV-7 cell line [40].
For the molecule `COc1cc(C)cc2c(-c3c(O)cc(O)c4c3C[C@@H](C)N[C@@H]4C)cc(-c3cc(-c4c(O)cc(O)c5c4C[C@@H](C)N[C@@H]5C)c4cc(C)cc(OC)c4c3O)c(O)c12` (stereo in doubt; form 1) [MICHELLAMINE A], the 50% effective concentration (EC50) in the experiment on CEM-SS [8] turned out to be 10 µM; in the experiment on CEM-SS [41] (Homo sapiens, CEM-SS), 10 µM.
In the experiment on CEM-SS [41] (cem-ss), `COc1cc(C)cc2c(-c3c(O)cc(O)c4c3C[C@@H](C)N[C@@H]4C)cc(-c3cc(-c4c(O)cc(O)c5c4C[C@@H](C)N[C@@H]5C)c4cc(C)cc(OC)c4c3O)c(O)c12` (stereo in doubt; form 2) [MICHELLAMINE A] gave an EC50 of 13 µM.
